The values that follow come from paper PMC5767125 (Journal of medicinal chemistry, 2017).

Test [1] concerns the target 5-HT2A receptor (Homo sapiens, UniProt P28223). As to the kind of experiment: 5-HT2A receptor binding. The note with it: data not shown; comparable to those at 5-HT1AR.
For test [2], the target named is D3R (Homo sapiens, UniProt P35462). In words: Inhibition of forskolin-dependent stimulation of adenylyl cyclase. The format is cell-based. To be noted: compound at 10x the Ki value; efficacy relative to full agonist Quinpirole. In outline:
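Test compound at 10x its Ki, assessed for inhibiting forskolin-dependent adenylyl cyclase stimulation. Output is mean percent efficacy ± SEM relative to the full agonist quinpirole.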

Test [3] addresses T1, 5-HT2c receptor (Homo sapiens, UniProt P28335).
T1 sequence (P28335 33-458): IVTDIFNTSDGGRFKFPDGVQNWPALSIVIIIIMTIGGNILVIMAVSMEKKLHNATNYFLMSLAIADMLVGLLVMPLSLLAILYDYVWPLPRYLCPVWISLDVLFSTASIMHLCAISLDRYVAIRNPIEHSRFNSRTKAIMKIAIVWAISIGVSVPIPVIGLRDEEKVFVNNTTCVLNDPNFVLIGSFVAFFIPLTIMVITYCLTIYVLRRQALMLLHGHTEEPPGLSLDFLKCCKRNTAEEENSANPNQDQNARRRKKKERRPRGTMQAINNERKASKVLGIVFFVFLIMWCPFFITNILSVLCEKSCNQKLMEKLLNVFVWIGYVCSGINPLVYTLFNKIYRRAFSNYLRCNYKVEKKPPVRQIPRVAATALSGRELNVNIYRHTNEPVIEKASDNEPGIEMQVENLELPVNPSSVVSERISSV
As to the kind of experiment: 5-HT2c receptor binding. The note with it: data not shown; comparable to those at 5-HT1AR.

Sequence of D3R (P35462 whole entry): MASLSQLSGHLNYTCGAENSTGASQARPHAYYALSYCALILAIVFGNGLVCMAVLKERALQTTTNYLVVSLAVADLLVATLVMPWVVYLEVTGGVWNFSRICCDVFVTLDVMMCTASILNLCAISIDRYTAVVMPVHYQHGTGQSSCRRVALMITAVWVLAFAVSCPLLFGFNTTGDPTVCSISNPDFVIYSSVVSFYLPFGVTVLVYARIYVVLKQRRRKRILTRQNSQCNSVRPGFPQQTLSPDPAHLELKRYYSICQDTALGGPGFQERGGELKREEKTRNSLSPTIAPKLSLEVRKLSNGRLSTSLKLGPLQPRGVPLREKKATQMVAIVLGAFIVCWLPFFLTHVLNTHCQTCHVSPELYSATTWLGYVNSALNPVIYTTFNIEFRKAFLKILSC
Sequence of 5-HT2A receptor (P28223 whole entry): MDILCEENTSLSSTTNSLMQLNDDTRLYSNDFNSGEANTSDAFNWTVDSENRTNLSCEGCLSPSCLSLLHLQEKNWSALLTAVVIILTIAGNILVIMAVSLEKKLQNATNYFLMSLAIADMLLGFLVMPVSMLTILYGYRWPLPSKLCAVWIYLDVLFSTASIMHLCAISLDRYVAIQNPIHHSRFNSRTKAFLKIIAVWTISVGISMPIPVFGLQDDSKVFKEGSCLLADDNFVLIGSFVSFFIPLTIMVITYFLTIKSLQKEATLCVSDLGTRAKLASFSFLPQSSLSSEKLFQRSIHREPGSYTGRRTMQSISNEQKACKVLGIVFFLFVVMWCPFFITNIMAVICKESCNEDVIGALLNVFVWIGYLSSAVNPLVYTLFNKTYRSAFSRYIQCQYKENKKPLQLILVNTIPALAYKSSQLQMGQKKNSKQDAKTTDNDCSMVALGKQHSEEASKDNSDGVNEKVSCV

As to `Cn1c(SCCCN2CCC3(CC2)CCN(c2ccc(F)cc2)CC3)nnc1-c1ccccc1` [Compound 15c], the “binding affinity at 5-HT2A receptor” value in test [1] is recorded as “low binding affinities”. For the same compound, the “functional activity, adenylyl cyclase assay” value (shortened to “functional activity”) in test [2] is listed as “low activity”. Moreover, the “binding affinity at 5-HT2c receptor” value in test [3] is listed as “low binding affinities”.
As to `COc1ccccc1N1CCC2(CCN(CCCSc3nnc(-c4ccccc4)n3C)CC2)C1` [Compound 14], in test [1], the “binding affinity at 5-HT2A receptor” value is listed as “low binding affinities”. In addition, the “functional activity” value in test [2] was “low activity”. Also, the “binding affinity at 5-HT2c receptor” value in test [3] is on record as “low binding affinities”.
As to `COc1ccccc1N1CCC2(CCN(CCCSc3nnc(-c4ccccc4)n3C)CC2)CC1` [Compound 15a], the “binding affinity at 5-HT2A receptor” value in test [1] is recorded as “low binding affinities”. Further, in test [2], the “functional activity” value is on record as “partial agonist”. Moreover, the “binding affinity at 5-HT2c receptor” value in test [3] is “low binding affinities”.
